# Source: PubChem BioAssay
# Activity calls are given as the source filed them.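 The calls were made as follows, unless noted: active = viability at or below 10% of carrier control in both of two separate runs; inconclusive = viability at or below 10% in only one of the two runs; inactive = the rest.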
# Experiments:
# [1] = Her2 expression decrease, cell viability multiplex – SKBR3 breast tumor cells, AlphaScreen, ATP viability, primary screen (AID 461;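 active = Her2 level under about 52% in both replicate screens, with viability over 70% of control, limit read from the data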;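 as to Her2 level: lower value means less Her2 protein in the cells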;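 as to viability: percent of carrier control wells set as 100% viability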); conditions: SKBR3 Her2 protein level, 18-24 h, measured here: SKBR3 viability, ATP luminescence, at 10 µM
# [2] = biological target: Receptor tyrosine-protein kinase erbB-2 (Homo sapiens) (UniProt P04626); assay: as above; conditions: 18-24 h, at 10 µM, stronger effect = lower value
# [3] = reduced viability of SK-BR-3 breast cancer cells – cell-based, 24 h, human, pilot screen (AID 572); conditions: SK-BR-3 viability, CellTiter-Glo luminescence, at 10 µM, stronger effect = lower value;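 also: compound exposure lasted between 18 and 24 h rather than exactly 24 h; 100% = carrier-treated control wells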
# [4] = HUVEC growth inhibition – cell-based, human, primary screen (AID 575;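 active = viability at or below 30% in both replicate assays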;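 also: 100% = median of untreated cell wells with 0.1% DMSO on each plate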); conditions: HUVEC proliferation, CellTiter-Glo luminescence, 72 h; at 10 µM; stronger effect = lower value
# Procedure, shortened: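 System: primary human umbilical vein endothelial cells; Quantity: 1250 endothelial cells in each well; Buffer or medium: supplemented EBM, 2% fetal bovine serum; Doses: one dose, 10 µM final, 0.1% DMSO; Incubation: 72 h compound incubation; Technique: ATP-based CellTiter-Glo luminescent read; Evaluation: percent of median DMSO-control luminescence; Controls: vehicle and MePR control wells.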
# [5] = H69AR cell proliferation blockers – human, duplicate replicates, primary screen (AID 580;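 active = viability at or under a set limit in both replicates, limit being median viability minus 3 SD, cut at about 48% in these data, passing the limit was not always enough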;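 also: 100% = mean luminescence of untreated wells and 0% = no signal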); conditions: H69AR lung tumor cells viability, ATP luminescence, 72 h; at 10 µM; stronger effect = lower value
# [6] = MRP1 drug-resistance reversers in H69AR cells – cell-based, doxorubicin co-treatment, pilot screen (AID 601;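 active = viability loss from added drug above about 55%, and viability with drug at most 40%, in both replicates, limit read from the data, passing the limit was not always enough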); conditions: CellTiter-Glo, 72 h, at 10 µM; for differential viability (reversal): stronger effect = higher value
# [7] = yeast transport mutant growth inhibition pilot in 384-well plates, post-Golgi transport modulator project (AID 636; in the data active = inhibition above about 31%); conditions: absorbance 615 nm, about 18 h, stronger effect = higher value
# [8] = growth suppression of yeast trafficking mutant, preliminary HTS, modulators of trafficking downstream of Golgi apparatus project, 1536-format plate, OD 615 nm (AID 637; in the data active = inhibition above about 30%); conditions: yeast transport mutant growth, absorbance 615 nm, 18 h; stronger effect = higher value
# [9] = H69AR cells + 2 uM doxorubicin, measured here: viability with 2 uM doxorubicin, stronger effect = lower value
# [10] = H69AR cells, compound alone cytotoxicity
# Chain of Receptor tyrosine-protein kinase erbB-2 (Homo sapiens) (P04626 whole entry, looked up): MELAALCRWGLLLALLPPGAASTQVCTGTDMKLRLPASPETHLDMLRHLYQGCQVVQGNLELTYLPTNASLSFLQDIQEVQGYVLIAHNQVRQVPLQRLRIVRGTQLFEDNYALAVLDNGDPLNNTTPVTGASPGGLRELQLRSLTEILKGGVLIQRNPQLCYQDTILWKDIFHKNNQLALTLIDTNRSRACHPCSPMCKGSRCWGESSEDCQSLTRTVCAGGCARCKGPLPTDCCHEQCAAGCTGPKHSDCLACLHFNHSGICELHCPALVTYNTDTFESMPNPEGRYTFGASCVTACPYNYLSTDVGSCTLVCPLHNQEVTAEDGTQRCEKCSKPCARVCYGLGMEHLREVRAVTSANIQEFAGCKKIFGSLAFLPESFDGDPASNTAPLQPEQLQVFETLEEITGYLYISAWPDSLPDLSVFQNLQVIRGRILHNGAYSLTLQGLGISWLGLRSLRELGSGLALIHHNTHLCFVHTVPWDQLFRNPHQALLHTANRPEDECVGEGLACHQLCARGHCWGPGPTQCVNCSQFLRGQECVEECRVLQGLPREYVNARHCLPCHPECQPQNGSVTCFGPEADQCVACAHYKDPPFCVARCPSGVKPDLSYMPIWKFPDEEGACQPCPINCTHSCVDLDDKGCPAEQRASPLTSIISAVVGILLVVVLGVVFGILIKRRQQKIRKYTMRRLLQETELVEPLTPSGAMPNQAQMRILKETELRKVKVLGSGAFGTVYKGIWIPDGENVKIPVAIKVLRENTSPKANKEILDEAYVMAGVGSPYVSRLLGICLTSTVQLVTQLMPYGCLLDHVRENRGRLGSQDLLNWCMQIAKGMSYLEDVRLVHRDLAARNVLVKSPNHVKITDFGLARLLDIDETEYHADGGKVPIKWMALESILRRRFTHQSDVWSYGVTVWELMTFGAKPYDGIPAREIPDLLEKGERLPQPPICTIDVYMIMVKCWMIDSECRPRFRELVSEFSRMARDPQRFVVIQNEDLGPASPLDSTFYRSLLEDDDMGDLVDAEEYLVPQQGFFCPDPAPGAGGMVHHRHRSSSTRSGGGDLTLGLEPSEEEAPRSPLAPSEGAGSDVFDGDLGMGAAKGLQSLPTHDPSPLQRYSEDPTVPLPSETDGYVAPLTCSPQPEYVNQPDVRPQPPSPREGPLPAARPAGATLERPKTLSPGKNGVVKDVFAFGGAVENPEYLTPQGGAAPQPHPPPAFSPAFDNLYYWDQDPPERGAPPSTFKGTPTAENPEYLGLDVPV
Compound,viability [1],Her2 level [2],viability [3],viability [4],viability [5],differential viability (reversal) ([6]; H69AR cells + 2 uM doxorubicin),"viability [6, 9]","viability [6, 10]",inhibition [7],inhibition [8]
CCOC(=O)N1CCN(C(=O)COc2ccc(S(=O)(=O)NC3CCCCC3)cc2C)CC1,112%,110% (inactive),112% (inactive),80.9% (inactive),98.9% (inactive),0.31% (inactive),98.5%,98.9%,-0.4% (inactive),-1.31% (inactive)
COc1cc(-c2c(C#N)c(N)nc3c2CCCC3)cc(OC)c1OC,89%,72% (inactive),89% (inactive),74.2% (inactive),76.4% (inactive),-9.71% (inactive),86.1%,76.4%,-2.63% (inactive),3.39% (inactive)
CC(C)CNC(=O)c1ccccc1NC(=O)c1ccc(CN2CCOCC2)cc1,92.5%,96% (inactive),92.5% (inactive),106% (inactive),99.6% (inactive),11.9% (inactive),87.7%,99.6%,-5.68% (inactive),1.8% (inactive)
CN(C)c1ccc(/C=C/c2ccncc2)cc1,96%,152% (inactive),96% (inactive),89.9% (inactive),90.5% (inactive),0.41% (inactive),90.1%,90.5%,3.03% (inactive),4% (inactive)
O=C(NCc1cccs1)c1cc2c(s1)CCCC2,92.5%,102% (inactive),92.5% (inactive),85.8% (inactive),97.6% (inactive),5.47% (inactive),92.2%,97.6%,0.65% (inactive),2.13% (inactive)
Nc1c(C2=NCCO2)nnn1Cc1ccccc1,118%,95.5% (inactive),118% (inactive),94% (inactive),87.3% (inactive),0.315% (inactive),87%,87.3%,-3.42% (inactive),3.28% (inactive)
COc1ccc(-c2nc(C#N)c(NCCCN(C)C)o2)cc1OC,95%,111% (inactive),95% (inactive),102% (inactive),96.2% (inactive),3.08% (inactive),93.1%,96.2%,-0.26% (inactive),-5% (inactive)
O=C1CC(C2CCCO2)C(=O)N1Cc1ccccc1 (stereo not given),98%,94% (inactive),98% (inactive),90.2% (inactive),103% (inactive),3.39% (inactive),99.4%,103%,-6.08% (inactive),-0.66% (inactive)
O=C(O)c1cccc(CN2C(=O)SC(Nc3ccccc3)C2=O)c1 (stereo not given),110%,89% (inactive),110% (inactive),83% (inactive),103% (inactive),8.78% (inactive),94%,103%,-4.8% (inactive),2.95% (inactive)
COc1ccc(CCNC(=O)c2cc(-c3cc(C)c(C)cc3O)n[nH]2)cc1OC,93.5%,87.5% (inactive),93.5% (inactive),86.6% (inactive),77% (inactive),1.53% (inactive),75.5%,77%,-3.82% (inactive),-4% (inactive)
Cn1c(=O)[nH]c(=O)c2[nH]c(NCCCN3CCOCC3)nc21,93.5%,85.5% (inactive),93.5% (inactive),92.1% (inactive),101% (inactive),16.1% (inactive),85%,101%,-2.47% (inactive),-0.79% (inactive)
Cc1cc(C)nc(NC(=O)c2ccc(OC(C)C)cc2)n1,102%,90% (inactive),102% (inactive),95.8% (inactive),104% (inactive),14.3% (inactive),90.2%,104%,-6.03% (inactive),-4.13% (inactive)
CCC1(c2ccc(F)cc2)NC(=O)N(CC(=O)c2ccc[nH]2)C1=O (stereo not given),110%,117% (inactive),110% (inactive),99.3% (inactive),96.6% (inactive),9.76% (inactive),86.9%,96.6%,-2.08% (inactive),-4.83% (inactive)
Cc1cc(=O)n2[nH]c(COc3ccccc3)nc2n1,101%,105% (inactive),101% (inactive),94.1% (inactive),108% (inactive),14% (inactive),94%,108%,-5.33% (inactive),-6.13% (inactive)
CCOC(=O)C1=C(NC#N)OC(C)=C(C)C1c1ccc(O)cc1 (stereo not given),92.5%,79% (inactive),92.5% (inactive),95.1% (inactive),90.3% (inactive),3.92% (inactive),86.4%,90.3%,0.27% (inactive),0.65% (inactive)
Cn1c(=O)c2c(nc(SCC(=O)NCc3ccco3)n2C)n(C)c1=O,116%,98.5% (inactive),116% (inactive),87.1% (inactive),93.5% (inactive),-0.15% (inactive),93.6%,93.5%,-0.78% (inactive),-4.76% (inactive)
O=C(C1CCCCC1)N1CCC(c2nc3c(nnn3Cc3c(F)cccc3Cl)c(=O)[nH]2)CC1,87.5%,96.5% (inactive),87.5% (inactive),85.2% (inactive),71.3% (inactive),48.4% (inactive),22.9%,71.3%,-3.77% (inactive),-6.39% (inactive)
COC(=O)c1cc(NC(=O)C2CC=CCC2C(=O)O)cc(C(=O)OC)c1 (stereo not given),97.5%,86.5% (inactive),97.5% (inactive),104% (inactive),109% (inactive),15.8% (inactive),92.7%,109%,-4.8% (inactive),-1.94% (inactive)
COc1ccc(OC)c(NC(=O)CCN2CCC(C)CC2)c1,112%,120% (inactive),112% (inactive),78.3% (inactive),92.4% (inactive),-0.63% (inactive),93.1%,92.4%,4.86% (inactive),22.4% (inactive)
COc1ccccc1N1CCN(C(=O)c2ccc(CS(=O)(=O)c3ccccc3OC)o2)CC1,90.5%,104% (inactive),90.5% (inactive),85.1% (inactive),76.2% (inactive),-11.9% (inactive),88.1%,76.2%,-5.39% (inactive),-0.32% (inactive)
CS(=O)(=O)c1ccc2nc(NC(=O)c3cccs3)sc2c1,99%,74.5% (inactive),99% (inactive),64% (inactive),45% (active),-6.37% (inactive),51.4%,45%,-6.76% (inactive),2.95% (inactive)
CCOc1ccc(OCc2cccc(C(=O)O)c2)cc1,108%,106% (inactive),108% (inactive),77.6% (inactive),89.6% (inactive),10.5% (inactive),79.1%,89.6%,-1.6% (inactive),-3.87% (inactive)
C=CCn1c(COc2ccccc2F)nnc1SCC(=O)N1CC(=O)Nc2ccccc21,92%,104% (inactive),92% (inactive),109% (inactive),92.2% (inactive),2.88% (inactive),89.3%,92.2%,-4.46% (inactive),51.5% (active)
N#Cc1nc(-c2ccco2)oc1NCCc1ccccc1,92.5%,98.5% (inactive),92.5% (inactive),90.6% (inactive),97.4% (inactive),14.8% (inactive),82.6%,97.4%,-5.58% (inactive),-10.5% (inactive)
O=C1C2C3C=CC(C3)C2C(=O)N1Cc1ccccc1 (stereo not given),93.5%,114% (inactive),93.5% (inactive),116% (inactive),89.6% (inactive),9.27% (inactive),80.3%,89.6%,-3.47% (inactive),2.95% (inactive)
Clc1cccc(Nc2c3c(nc4ncnn24)CCC3)c1,94.5%,82.5% (inactive),94.5% (inactive),93% (inactive),83.8% (inactive),-5.48% (inactive),89.2%,83.8%,1.82% (inactive),9.84% (inactive)
CCCCc1c(O)nc(SCC(=O)c2ccccc2)[nH]c1=O,105%,102% (inactive),105% (inactive),89% (inactive),104% (inactive),21.1% (inactive),83%,104%,-4.87% (inactive),11.8% (inactive)
COc1ccc(NC(=O)Nc2cc(C)ccc2OC)cc1,101%,109% (inactive),101% (inactive),96.1% (inactive),93.6% (inactive),-4.12% (inactive),97.7%,93.6%,1.18% (inactive),-3.11% (inactive)
CCOC(=O)N1CCC(NC(=O)CCc2c(C)nc3c(c(C)nn3C(C)(C)C)c2C)CC1,91%,78.5% (inactive),91% (inactive),82.2% (inactive),85.1% (inactive),1.25% (inactive),83.9%,85.1%,-4.61% (inactive),-3.02% (inactive)
